Test results reported in ChEMBL document CHEMBL1146365, “Synthesis and biological evaluation of new N-(2-hydroxy-4(or 5)-nitro/aminophenyl)benzamides and phenylacetamides as antimicrobial agents” (2007).
Converted amounts (≈) assume the structure as drawn.

Columns and labels:
[1] = system: Candida albicans; experiment: Antifungal activity against Candida albicans isolate assessed after 48 hrs by serial dilution method; assay type: functional
Outline: (§1)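 Broth microdilution per CLSI M27-A in RPMI-1640 with L-glutamine, MOPS-buffered pH 7, with 2-fold compound dilutions. Yeasts were subcultured twice on SDA at 35 °C for 24–48 h. Inoculum was diluted from McFarland 0.5 to 10^4 cfu/ml, giving 10^3 cfu/ml in wells. Incubated 35 °C, humid chamber, 48 h, in triplicate. MIC = lowest concentration with no macroscopic growth.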

[2] = system: Candida albicans; experiment: Antifungal activity against Candida albicans ATCC 10231 assessed after 48 hrs by serial dilution method; assay type: functional; conditions: ATCC 10231, 48 h; outline: as §1
[3] = system: Bacillus subtilis; experiment: Antibacterial activity against Bacillus subtilis ATCC 6633 assessed after 24 hrs by serial dilution method; assay type: functional; conditions: ATCC 6633, 24 h
Outline: (§2)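 Strains were subcultured twice on MHA at 37 °C overnight. Inoculum was diluted from McFarland 0.5 to 10^5 cfu/ml, giving 10^4 cfu/ml in wells. Solvent, medium and organism-only controls were included. Incubated 37 °C, humid chamber, 24 h, in triplicate. MIC = lowest concentration with no macroscopic growth.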

[4] = system: Staphylococcus aureus; experiment: Antibacterial activity against Staphylococcus aureus ATCC 25923 assessed after 24 hrs by serial dilution method; assay type: functional; conditions: ATCC 25923, 24 h; outline: as §2
[5] = system: Escherichia coli; experiment: Antibacterial activity against Escherichia coli ATCC assessed after 24 hrs by serial dilution method
[6] = system: Klebsiella pneumoniae; experiment: Antibacterial activity against Klebsiella pneumoniae isolate assessed after 24 hrs by serial dilution method; assay type: functional; outline: as §2
[7] = system: Escherichia coli; experiment: Antibacterial activity against Escherichia coli isolate assessed after 24 hrs by serial dilution method; assay type: functional; outline: as §2
[8] = system: Staphylococcus aureus; experiment: Antibacterial activity against drug-resistant Staphylococcus aureus assessed after 24 hrs by serial dilution method
[9] = system: Bacillus subtilis; experiment: Antibacterial activity against drug-resistant Bacillus subtilis assessed after 24 hrs by serial dilution method
[10] = system: Pseudomonas aeruginosa; experiment: Antibacterial activity against Pseudomonas aeruginosa isolate assessed after 24 hrs by serial dilution method; assay type: functional; outline: as §2
[11] = system: Klebsiella pneumoniae; experiment: Antibacterial activity against Klebsiella pneumoniae RSHM 574 assessed after 24 hrs by serial dilution method
[12] = system: Pseudomonas aeruginosa; experiment: Antibacterial activity against Pseudomonas aeruginosa ATCC […] assessed after 24 hrs by serial dilution method

SMILES	MIC [1] [µg/mL]	MIC [2] [µg/mL]	MIC [3] [µg/mL]	MIC [4] [µg/mL]	MIC [5] [µg/mL]	MIC [6] [µg/mL]	MIC [7] [µg/mL]	MIC [8] [µg/mL]	MIC [9] [µg/mL]	MIC [10] [µg/mL]	MIC [11] [µg/mL]	MIC [12] [µg/mL]
OC(Cn1cncn1)(Cn1cncn1)c1ccc(F)cc1F [FLUCONAZOLE]	512 (≈ 1670 µM)	4 (≈ 13.1 µM)										
Cc1ccc(CC(=O)Nc2ccc([N+](=O)[O-])cc2O)cc1	250 (≈ 873 µM)	62.5 (≈ 218 µM)	125 (≈ 437 µM)	250 (≈ 873 µM)	125 (≈ 437 µM)	250 (≈ 873 µM)	250 (≈ 873 µM)	500 (≈ 1750 µM)	250 (≈ 873 µM)	250 (≈ 873 µM)	125 (≈ 437 µM)	250 (≈ 873 µM)
CCc1ccc(C(=O)Nc2cc([N+](=O)[O-])ccc2O)cc1	62.5 (≈ 218 µM)	125 (≈ 437 µM)	3.9 (≈ 13.6 µM)	7.8 (≈ 27.2 µM)	125 (≈ 437 µM)	125 (≈ 437 µM)	250 (≈ 873 µM)	7.8 (≈ 27.2 µM)	31.2 (≈ 109 µM)	250 (≈ 873 µM)	250 (≈ 873 µM)	62.5 (≈ 218 µM)
O=C(Cc1ccc(Cl)cc1)Nc1ccc([N+](=O)[O-])cc1O	125 (≈ 408 µM)	125 (≈ 408 µM)	250 (≈ 815 µM)	125 (≈ 408 µM)	125 (≈ 408 µM)	125 (≈ 408 µM)	125 (≈ 408 µM)	125 (≈ 408 µM)	31.2 (≈ 102 µM)	250 (≈ 815 µM)	125 (≈ 408 µM)	125 (≈ 408 µM)
Nc1ccc(NC(=O)Cc2ccc(Br)cc2)c(O)c1	250 (≈ 778 µM)	125 (≈ 389 µM)	125 (≈ 389 µM)	125 (≈ 389 µM)	125 (≈ 389 µM)	125 (≈ 389 µM)	125 (≈ 389 µM)	31.2 (≈ 97.3 µM)	125 (≈ 389 µM)	250 (≈ 778 µM)	125 (≈ 389 µM)	250 (≈ 778 µM)
Nc1ccc(NC(=O)Cc2ccc(Cl)cc2)c(O)c1	125 (≈ 452 µM)	125 (≈ 452 µM)	250 (≈ 903 µM)	62.5 (≈ 226 µM)	125 (≈ 452 µM)	250 (≈ 903 µM)	125 (≈ 452 µM)	31.2 (≈ 113 µM)	62.5 (≈ 226 µM)	125 (≈ 452 µM)	125 (≈ 452 µM)	125 (≈ 452 µM)
Nc1ccc(O)c(NC(=O)Cc2ccc(F)cc2)c1	125 (≈ 480 µM)	250 (≈ 961 µM)	15.6 (≈ 59.9 µM)	62.5 (≈ 240 µM)		250 (≈ 961 µM)	250 (≈ 961 µM)			250 (≈ 961 µM)		
Nc1ccc(O)c(NC(=O)c2ccc(F)cc2)c1	62.5 (≈ 254 µM)	62.5 (≈ 254 µM)	62.5 (≈ 254 µM)	15.6 (≈ 63.4 µM)	125 (≈ 508 µM)	125 (≈ 508 µM)	125 (≈ 508 µM)	15.6 (≈ 63.4 µM)	62.5 (≈ 254 µM)	125 (≈ 508 µM)	62.5 (≈ 254 µM)	62.5 (≈ 254 µM)
O=C(Nc1ccc([N+](=O)[O-])cc1O)c1ccc(F)cc1	250 (≈ 905 µM)	250 (≈ 905 µM)	3.9 (≈ 14.1 µM)	7.8 (≈ 28.2 µM)	125 (≈ 453 µM)	250 (≈ 905 µM)	250 (≈ 905 µM)	15.6 (≈ 56.5 µM)	15.6 (≈ 56.5 µM)	250 (≈ 905 µM)	125 (≈ 453 µM)	125 (≈ 453 µM)
Nc1ccc(NC(=O)c2ccccc2)c(O)c1	62.5 (≈ 274 µM)	62.5 (≈ 274 µM)	62.5 (≈ 274 µM)	125 (≈ 548 µM)	125 (≈ 548 µM)	250 (≈ 1100 µM)	125 (≈ 548 µM)	15.6 (≈ 68.3 µM)	62.5 (≈ 274 µM)	250 (≈ 1100 µM)	125 (≈ 548 µM)	125 (≈ 548 µM)
O=C(Nc1cc([N+](=O)[O-])ccc1O)c1ccc(F)cc1	62.5 (≈ 226 µM)	62.5 (≈ 226 µM)	3.9 (≈ 14.1 µM)	7.8 (≈ 28.2 µM)	125 (≈ 453 µM)	125 (≈ 453 µM)	125 (≈ 453 µM)	15.6 (≈ 56.5 µM)	62.5 (≈ 226 µM)	125 (≈ 453 µM)	31.2 (≈ 113 µM)	62.5 (≈ 226 µM)
CC1(C)S[C@@H]2[C@H](NC(=O)[C@H](N)c3ccccc3)C(=O)N2[C@H]1C(=O)O.O.O.O [AMPICILLIN TRIHYDRATE]			16	64	> 4100	256	500	> 4100	8	2	1020	4
Cc1ccc(CC(=O)Nc2cc(N)ccc2O)cc1	125 (≈ 488 µM)	125 (≈ 488 µM)	15.6 (≈ 60.9 µM)	31.2 (≈ 122 µM)		250 (≈ 975 µM)	250 (≈ 975 µM)			250 (≈ 975 µM)		
